Activity calls are given as the source filed them. No cut-off for these calls is given here.
Legend:
Allium cepa [1] = test: Inhibition of germination of Allium cepa cv. Valenciana (onion) at 0.1 mM or 1 mM after 5 days relative to untreated control; assay type: functional
Triticum aestivum [2] = test: Inhibition of root length of Triticum aestivum cv. Cortex (wheat) at 0.1 mM or 1 mM after 5 days relative to untreated control; assay type: functional
Outline: (§1)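 Wheat: 10 seeds per dish on filter paper with 5 mL test solution, 5 days in the dark at 25 °C, 10 replicates per concentration. Stock test solutions were 10^-3 or 10^-4 M in 10 mM MES, with lower levels made by dilution, all at pH 6.0. Parallel controls were run. Output is % difference from control.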

Triticum aestivum [3] = test: Inhibition of hypocotyl length of Triticum aestivum cv. Cortex (wheat) at 0.1 mM or 1 mM after 5 days relative to untreated control; assay type: functional; outline: as §1
Triticum aestivum [4] = test: Inhibition of germination of Triticum aestivum cv. Cortex (wheat) at 0.1 mM or 1 mM after 5 days relative to untreated control; assay type: functional; outline: as §1
Solanum lycopersicum [5] = test: Inhibition of hypocotyl length of Solanum lycopersicum cv. Tres Cantos (tomato) at 0.1 mM or 1 mM after 5 days relative to untreated control; assay type: functional
Outline: (§2)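 Lettuce and tomato seeds, 25 per dish on filter paper, received 5 mL test solution. Incubation was 5 days in the dark at 25 °C, with four replicates per concentration. Solutions were made at 10^-3 or 10^-4 M in 10 mM MES, diluted serially, and adjusted to pH 6.0. Parallel controls were run. Results are % difference from control.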

Solanum lycopersicum [6] = test: Inhibition of root length of Solanum lycopersicum cv. Tres Cantos (tomato) at 0.1 mM or 1 mM after 5 days relative to untreated control; assay type: functional; outline: as §2
Allium cepa [7] = test: Inhibition of root length of Allium cepa cv. Valenciana (onion) at 0.1 mM or 1 mM after 5 days relative to untreated control; assay type: functional
Allium cepa [8] = test: Inhibition of hypocotyl length of Allium cepa cv. Valenciana (onion) at 0.1 mM or 1 mM after 5 days relative to untreated control; assay type: functional
Allium cepa [9] = test: Stimulation of hypocotyl length of Allium cepa cv. Valenciana (onion) at 0.1 mM or 1 mM after 5 days relative to untreated control; assay type: functional
Allium cepa [10] = test: Stimulation of root length of Allium cepa cv. Valenciana (onion) at 0.1 mM or 1 mM after 5 days relative to untreated control; assay type: functional
Triticum aestivum [11] = test: Stimulation of hypocotyl length of Triticum aestivum cv. Cortex (wheat) at 0.1 mM or 1 mM after 5 days relative to untreated control; assay type: functional; outline: as §1
Triticum aestivum [12] = test: Stimulation of root length of Triticum aestivum cv. Cortex (wheat) at 0.1 mM or 1 mM after 5 days relative to untreated control; assay type: functional; outline: as §1
Solanum lycopersicum [13] = test: Inhibition of germination of Solanum lycopersicum cv. Tres Cantos (tomato) at 0.1 mM or 1 mM after 5 days relative to untreated control; assay type: functional; outline: as §2
Lepidium sativum [14] = test: Inhibition of germination of Lepidium sativum at 0.1 mM or 1 mM after 5 days relative to untreated control; assay type: functional
Lactuca sativa [15] = test: Inhibition of hypocotyl length of Lactuca sativa cv. Roman (lettuce) at 0.1 mM or 1 mM after 5 days relative to untreated control; assay type: functional; outline: as §2
Lactuca sativa [16] = test: Inhibition of root length of Lactuca sativa cv. Roman (lettuce) at 0.1 mM or 1 mM after 5 days relative to untreated control; assay type: functional; outline: as §2
Lactuca sativa [17] = test: Inhibition of germination of Lactuca sativa cv. Roman (lettuce) at 0.1 mM or 1 mM after 5 days relative to untreated control; assay type: functional; outline: as §2
Triticum aestivum [18] = test: Stimulation of germination of Triticum aestivum cv. Cortex (wheat) at 0.1 mM or 1 mM after 5 days relative to untreated control; assay type: functional; outline: as §1
Solanum lycopersicum [19] = test: Stimulation of hypocotyl length of Solanum lycopersicum cv. Tres Cantos (tomato) at 0.1 mM or 1 mM after 5 days relative to untreated control; assay type: functional; outline: as §2
Solanum lycopersicum [20] = test: Stimulation of root length of Solanum lycopersicum cv. Tres Cantos (tomato) at 0.1 mM or 1 mM after 5 days relative to untreated control; assay type: functional; outline: as §2
Solanum lycopersicum [21] = test: Stimulation of germination of Solanum lycopersicum cv. Tres Cantos (tomato) at 0.1 mM or 1 mM after 5 days relative to untreated control; assay type: functional; outline: as §2
Lepidium sativum [22] = test: Stimulation of hypocotyl length of Lepidium sativum at 0.1 mM or 1 mM after 5 days relative to untreated control; assay type: functional
Lepidium sativum [23] = test: Stimulation of root length of Lepidium sativum at 0.1 mM or 1 mM after 5 days relative to untreated control; assay type: functional
Lactuca sativa [24] = test: Stimulation of root length of Lactuca sativa cv. Roman (lettuce) at 0.1 mM or 1 mM after 5 days relative to untreated control; assay type: functional; outline: as §2
Lactuca sativa [25] = test: Stimulation of hypocotyl length of Lactuca sativa cv. Roman (lettuce) at 0.1 mM or 1 mM after 5 days relative to untreated control; assay type: functional; outline: as §2
Lactuca sativa [26] = test: Stimulation of germination of Lactuca sativa cv. Roman (lettuce) at 0.1 mM or 1 mM after 5 days relative to untreated control; assay type: functional; outline: as §2
Lepidium sativum [27] = test: Inhibition of root length of Lepidium sativum at 0.1 mM or 1 mM after 4 days relative to untreated control
Lepidium sativum [28] = test: Inhibition of germination of Lepidium sativum at 0.1 mM or 1 mM after 4 days relative to untreated control; parameters: scale not given: the % may be the effect or the level left
Lepidium sativum [29] = test: Inhibition of hypocotyl length of Lepidium sativum at 0.1 mM or 1 mM after 4 days relative to untreated control
Allium cepa [30] = test: Stimulation of germination of Allium cepa cv. Valenciana (onion) at 0.1 mM or 1 mM after 7 days relative to untreated control
Allium cepa [31] = test: Stimulation of germination of Allium cepa cv. Valenciana (onion) at 0.1 mM or 1 mM after 5 days relative to untreated control; assay type: functional

SMILES	inhibition (INH) (Triticum aestivum [3]) [%]	inhibition (INH) (Solanum lycopersicum [6]) [%]	inhibition (INH) (Allium cepa [7]) [%]	inhibition (INH) (Allium cepa [8]) [%]	Activity (Allium cepa [9]) [%]	Activity (Allium cepa [10]) [%]	Activity (Triticum aestivum [11]) [%]	Activity (Triticum aestivum [12])	inhibition (INH) (Lepidium sativum [14]) [%]	Activity (Triticum aestivum [18])	Activity (Solanum lycopersicum [19])	Activity (Solanum lycopersicum [20]) [%]	Activity (Solanum lycopersicum [21])	Activity (Lepidium sativum [22])	Activity (Lepidium sativum [23])	Activity (Lactuca sativa [24])	Activity (Lactuca sativa [25])	Activity (Lactuca sativa [26])	inhibition (INH) (Lepidium sativum [27])	Activity (Lepidium sativum [28]) [%]	further results
C=C1CC[C@H]2C(=C)CC[C@@H]3[C@H](OC(=O)[C@H]3CO)[C@@H]12	20	>40	>40	>40	>40	>40	20	20%	<20	<=20%	>40%	>40	inactive	>40%	>40%	20%	inactive	<20%	>40%	<20	inhibition (Allium cepa [1]): inactive; inhibition (INH) (Triticum aestivum [2]): 20%; inhibition (INH) (Triticum aestivum [4]): <=20%; inhibition (INH) (Solanum lycopersicum [5]): >40%; inhibition (Solanum lycopersicum [13]): inactive; inhibition (Lactuca sativa [15]): inactive; inhibition (INH) (Lactuca sativa [16]): 20%; inhibition (INH) (Lactuca sativa [17]): <20%; inhibition (INH) (Lepidium sativum [29]): >40%; Activity (Allium cepa [30]): inactive
C=C1C(=O)O[C@H]2[C@H]1CCC(=C)[C@@H]1C[C@@H](O)C(=C)[C@@]12O [5ALPHA-HYDROXYISOZALUZANIN C]	20	>40	>40	>40	>40	>40	20	>40%	>40	inactive	>40%	>40	inactive	>40%	>40%	<20%	20%	20%	>40%	>40	inhibition (Allium cepa [1]): inactive; inhibition (INH) (Triticum aestivum [2]): >40%; inhibition (Triticum aestivum [4]): inactive; inhibition (INH) (Solanum lycopersicum [5]): >40%; Activity (Allium cepa [31]): inactive; inhibition (Solanum lycopersicum [13]): inactive; inhibition (INH) (Lactuca sativa [15]): 20%; inhibition (INH) (Lactuca sativa [16]): <20%; inhibition (INH) (Lactuca sativa [17]): 20%; inhibition (INH) (Lepidium sativum [29]): >40%
COc1nc(C)nc(NC(=O)NS(=O)(=O)c2ccccc2OCCCl)n1 [LOGRAN]	20	>40	>40	>40	>40	>40	20	20%	20	20%	>40%	>40	inactive	>40%	>40%	>40%	>40%	>40%	>40%	20	inhibition (Allium cepa [1]): inactive; inhibition (INH) (Triticum aestivum [2]): 20%; inhibition (INH) (Triticum aestivum [4]): 20%; inhibition (INH) (Solanum lycopersicum [5]): >40%; inhibition (Solanum lycopersicum [13]): inactive; inhibition (INH) (Lactuca sativa [15]): >40%; inhibition (INH) (Lactuca sativa [16]): >40%; inhibition (INH) (Lactuca sativa [17]): >40%; inhibition (INH) (Lepidium sativum [29]): >40%; Activity (Allium cepa [30]): inactive
C=C1[C@@H]2[C@H]3OC(=O)C(=C)[C@@H]3CCC(=C)[C@@H]2C[C@H]1O [ISOZALUZANIN C]	20	>40	>40	>40	>40	>40	20	>40%	>40	20%	>40%	>40	20%	>40%	>40%	inactive	<20%	<20%	>40%	>40	inhibition (Allium cepa [1]): inactive; inhibition (INH) (Triticum aestivum [2]): >40%; inhibition (INH) (Triticum aestivum [4]): 20%; inhibition (INH) (Solanum lycopersicum [5]): >40%; inhibition (INH) (Solanum lycopersicum [13]): 20%; inhibition (INH) (Lactuca sativa [15]): <20%; inhibition (Lactuca sativa [16]): inactive; inhibition (INH) (Lactuca sativa [17]): <20%; inhibition (INH) (Lepidium sativum [29]): >40%; Activity (Allium cepa [30]): inactive
C=C1C(=O)C[C@H]2C(=C)CC[C@H]3C(=C)C(=O)O[C@@H]3[C@@H]12 [DEHYDROZALUZANIN C]	>40	>40	>40	>40	>40	>40	>40	>40%	>40	>40%	>40%	>40	>40%	>40%	>40%	>40%	>40%	>40%	>40%	>40	inhibition (INH) (Allium cepa [1]): >40%; inhibition (INH) (Triticum aestivum [2]): >40%; inhibition (INH) (Triticum aestivum [4]): >40%; inhibition (INH) (Solanum lycopersicum [5]): >40%; Activity (Allium cepa [31]): >40%; inhibition (INH) (Solanum lycopersicum [13]): >40%; inhibition (INH) (Lactuca sativa [15]): >40%; inhibition (INH) (Lactuca sativa [16]): >40%; inhibition (INH) (Lactuca sativa [17]): >40%; inhibition (INH) (Lepidium sativum [29]): >40%
C=C1C(=O)O[C@H]2[C@H]1CCC(=C)[C@@H]1CCC(=C)[C@@]12O	<20	<20	20	<20	<20	20	<20	inactive	<20	inactive	inactive	<20	inactive	>=20%	>=20%	20%	inactive	inactive	>=20%	<20	inhibition (Allium cepa [1]): inactive; inhibition (Triticum aestivum [2]): inactive; inhibition (Triticum aestivum [4]): inactive; inhibition (Solanum lycopersicum [5]): inactive; Activity (Allium cepa [31]): inactive; inhibition (Solanum lycopersicum [13]): inactive; inhibition (Lactuca sativa [15]): inactive; inhibition (INH) (Lactuca sativa [16]): 20%; inhibition (Lactuca sativa [17]): inactive; inhibition (INH) (Lepidium sativum [29]): >=20%
